pIC50: −log10 of the molar value. Blank lines part the entries; values can stand above or below the molecule they belong to. Activity calls are given as the source filed them. The calls are words filed in the database; no cut-off is given here.
Legend:
A549 = assay: Anticancer activity against human A549 cells assessed as inhibition of cell proliferation measured after 72 hrs by MTT assay; assay type: functional, cell-based; conditions: A549, 72 h
In short: (§1)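 Cells (A549, PC-3, HeLa, HUVEC) grown in DMEM with 10% FBS at 37 °C, 5% CO₂. Seeded at 5 × 10⁴ cells/well and allowed 24 h to attach, then exposed 72 h to a concentration series from DMSO stocks. MTT was added for 4 h and formazan dissolved in DMSO, read at 490 nm. Survival taken relative to untreated control. IC50 by Bliss method, three repeats.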

PC-3 = assay: Anticancer activity against human PC3 cells assessed as inhibition of cell proliferation measured after 72 hrs by MTT assay; assay type: functional, cell-based; conditions: PC-3, 72 h; in short: as §1
HUVEC = assay: Cytotoxicity against HUVEC cells assessed as inhibition of cell proliferation measured after 72 hrs by MTT assay; assay type: cell-based; conditions: Homo sapiens; in short: as §1
HeLa [1] = assay: Anticancer activity against human HeLa cells assessed as inhibition of cell proliferation measured after 72 hrs by MTT assay; assay type: functional, cell-based; in short: as §1
HeLa [2] = assay: Inhibition of IDO1 expression in hIFNgamma-stimulated human HeLa cells at 0.5 uM measured after 24 hrs by western blot assay; assay type: functional
In short: (§2)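 HeLa cells were treated 24 h at 37 °C and lysed in buffer containing PMSF. Protein quantified by BCA, equal amounts separated by SDS-PAGE and transferred to nitrocellulose. Blocked in 5% milk, primary antibodies overnight at 4 °C, peroxidase secondary 2 h at 25 °C. Detection by chemiluminescence, β-actin as loading control.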

HeLa [3] = assay: Induction of apoptosis in human HeLa cells assessed as late apoptotic cells at 0.5 uM measured after 24 hrs by Annexin-V-FITC and PI staining based flow cytometry (reference value: 0.199%); assay type: functional
In short: (§3)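 HeLa cells were treated 24 h, washed twice in PBS and resuspended in binding buffer. Stained with annexin V-FITC and PI for 30 min in the dark at room temperature, then analysed by flow cytometry.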

HeLa [4] = assay: Induction of apoptosis in human HeLa cells assessed as upregulation of caspase-3 protein expression at 0.5 uM measured after 24 hrs by western blot analysis; assay type: functional, cell-based; in short: as §2
HeLa [5] = assay: Induction of apoptosis in human HeLa cells assessed as down regulation of Bcl-2 protein expression at 0.5 uM measured after 24 hrs by western blot analysis; assay type: functional, cell-based; in short: as §2
HeLa [6] = assay: Induction of cell cycle arrest in human HeLa cells assessed as accumulation at G2/M phase at 0.5 uM measured after 24 hrs by propidium iodide/RNAse staining based flow cytometry (reference value: 10.7%); assay type: functional
[7] = Toxicity in BALB/c nude mouse transfected with human HeLa cells assessed as lung damage at 30 mg/kg/day, iv for 21 days by H&E staining based immunohistochemistry; assay type: organism-based; conditions: in vivo, 504 h, time 21 day
In short: (§4)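 HeLa xenografts were grown s.c. in male BALB/c nude mice, which received i.v. tail-vein doses once daily for 21 days in Tween 80/saline vehicle, with saline controls. After 3 weeks the mice were sacrificed. Organs from one mouse per group were fixed in 4% paraformaldehyde, paraffin-embedded and sectioned. Sections were dewaxed, stained with Harris hematoxylin and eosin-phloxine, and examined microscopically for histopathologic changes.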

HeLa [8] = assay: Induction of apoptosis in human HeLa cells assessed as cell membrane integrity loss, chromatin condensation and apoptotic body formation by measuring strengthened orange fluorescence intensity at 0.5 uM measured after 24 hrs by AO/EB dual staining based fluorescence microscopy; assay type: functional
HeLa [9] = assay: Induction of intracellular reactive oxygen species generation in human HeLa cells at 0.5 uM measured after 24 hrs by DCFH-DA staining based flow cytometry (reference value: 6.47%); assay type: functional
HeLa [10] = assay: Induction of apoptosis in human HeLa cells assessed as viable cells at 0.5 uM measured after 24 hrs by Annexin-V-FITC and PI staining based flow cytometry (reference value: 96.3%); assay type: functional; conditions: read-out: Activity; in short: as §3
[11] = Toxicity in BALB/c nude mouse transfected with human HeLa cells assessed as spleen damage at 30 mg/kg/day, iv for 21 days by H&E staining based immunohistochemistry; assay type: organism-based; conditions: in vivo, 504 h, time 21 day; in short: as §4
[12] = Toxicity in BALB/c nude mouse transfected with human HeLa cells assessed as liver damage at 30 mg/kg/day, iv for 21 days by H&E staining based immunohistochemistry; assay type: organism-based; conditions: in vivo, 504 h, time 21 day; in short: as §4
[13] = Toxicity in BALB/c nude mouse transfected with human HeLa cells assessed as heart damage at 30 mg/kg/day, iv for 21 days by H&E staining based immunohistochemistry; assay type: organism-based; conditions: in vivo, 504 h, time 21 day; in short: as §4
HeLa [14] = assay: Induction of apoptosis in human HeLa cells assessed as mitochondrial membrane potential dissipation by measuring increase in green fluorescence intensity at 0.5 uM incubated for 24 hrs by JC-1 staining based fluorescence microscopic analysis; assay type: functional, cell-based
HeLa [15] = assay: Induction of apoptosis in human HeLa cells assessed as cell membrane integrity loss, chromatin condensation and apoptotic body formation by measuring reduction in green fluorescence intensity at 0.5 uM measured after 24 hrs by AO/EB dual staining based fluorescence microscopy; assay type: functional
HeLa [16] = assay: Induction of apoptosis in human HeLa cells assessed as upregulation of PARP protein expression at 0.5 uM measured after 24 hrs by western blot analysis; assay type: functional, cell-based; in short: as §2
[17] = Toxicity in BALB/c nude mouse transfected with human HeLa cells assessed as body weight changes at 30 mg/kg/day, iv for 21 days; assay type: organism-based; conditions: in vivo, 504 h, time 21 day
In short: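 Five-week-old male BALB/c nude mice (18-22 g) were inoculated s.c. in the right armpit with HeLa cells (1 × 10⁷ cells/0.1 mL/mouse). At a tumour volume of 120-150 mm³, mice were randomised, five per group. Dosing was i.v. via the tail vein once daily for 21 days, in Tween 80/physiological saline; controls got an equal volume of saline. Body weight was recorded every 2 days.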

HeLa [18] = assay: Inhibition of cell migration in human HeLa cells at 0.5 uM measured after 24 hrs by wound healing assay (reference value: 61%); assay type: functional
In short: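 Confluent HeLa monolayers were scratched with a pipette tip and washed with ice-cold PBS. Incubated 24 h at 37 °C in DMEM/10% FBS containing compound. Wounds were photographed at 0 and 24 h and migration distance measured manually.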

HeLa [19] = assay: Induction of cell cycle arrest in human HeLa cells assessed as accumulation at S phase at 0.5 uM measured after 24 hrs by propidium iodide/RNAse staining based flow cytometry (reference value: 27.8%); assay type: functional
HeLa [20] = assay: Induction of apoptosis in human HeLa cells assessed as early apoptotic cells at 0.5 uM measured after 24 hrs by Annexin-V-FITC and PI staining based flow cytometry (reference value: 2.58%); assay type: functional; in short: as §3
HeLa [21] = assay: Induction of apoptosis in human HeLa cells assessed as mitochondrial membrane potential dissipation at 0.5 uM incubated for 24 hrs by JC-1 staining based flow cytometry (reference value: 6.6%); assay type: functional
[22] = Toxicity in BALB/c nude mouse transfected with human HeLa cells assessed as kidney damage at 30 mg/kg/day, iv for 21 days by H&E staining based immunohistochemistry; assay type: organism-based; conditions: in vivo, 504 h, time 21 day; in short: as §4
HeLa [23] = assay: Induction of cell cycle arrest in human HeLa cells assessed as accumulation at G1 phase at 0.5 uM measured after 24 hrs by propidium iodide/RNAse staining based flow cytometry (reference value: 61.5%); assay type: functional
HeLa [24] = assay: Induction of apoptosis in human HeLa cells assessed as necrotic cells at 0.5 uM measured after 24 hrs by Annexin-V-FITC and PI staining based flow cytometry (reference value: 0.956%); assay type: functional; in short: as §3
HeLa [25] = assay: Induction of apoptosis in human HeLa cells assessed as upregulation of Bax protein expression at 0.5 uM measured after 24 hrs by western blot analysis; assay type: functional, cell-based; in short: as §2
HeLa [26] = assay: Antitumor activity against human HeLa cells xenografted in BALB/c mouse assessed as inhibition of tumor volume at 30 mg/kg/day, iv administered for 21 days by caliper analysis; assay type: functional; conditions: 504 h, time 21 day
In short: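 Male BALB/c nude mice, five weeks old, 18-22 g. Inoculated subcutaneously in the right armpit with 1 × 10⁷ HeLa cells/0.1 mL. At 120-150 mm³, randomized to four groups of five. Once-daily tail-vein injection for 21 days in Tween 80/physiological saline; controls received saline. Tumor volume measured every 2 days by caliper, V = AB²/2.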

SMILES: COc1ccc(/C=C\c2cc(OC)c(OC)c(OC)c2)cc1OC(=O)c1cccc(Cn2cc(CCOC(=O)CCC(=O)n3cc(C4CC(=O)NC4=O)c4cc(F)ccc43)nn2)c1 (stereo unspecified)
pIC50 (A549): 6.02
pIC50 (PC-3): 6.07
pIC50 (HUVEC): 5.35
pIC50 (HeLa [1]): 6.41

SMILES: COc1ccc(/C=C\c2cc(OC)c(OC)c(OC)c2)cc1O [COMBRETASTATIN A4]
inhibition (HeLa [2]): inactive
Activity (HeLa [3]): 10.3%
Activity (HeLa [4]): Active
Activity (HeLa [5]): Active
pIC50 (A549): 6.33
Activity (HeLa [6]): 66.57%
Activity [7]: Non-Toxic
Activity (HeLa [8]): Active
Activity (HeLa [9]): 21.8%
viability at 0.5 µM (HeLa [10]): 63.3%
Activity [11]: Non-Toxic
Activity [12]: Non-Toxic
Activity [13]: Non-Toxic
Activity (HeLa [14]): Active
Activity (HeLa [15]): Active
Activity (HeLa [16]): Active
pIC50 (PC-3): 6.40
Activity [17]: Non-Toxic
inhibition at 0.5 µM (HeLa [18]): 79%
Activity (HeLa [19]): 28.77%
Activity (HeLa [20]): 25%
Activity (HeLa [21]): 54.2%
Activity [22]: Non-Toxic
Activity (HeLa [23]): 4.65%
Activity (HeLa [24]): 1.44%
Activity (HeLa [25]): Active
pIC50 (HUVEC): 6.01
pIC50 (HeLa [1]): 6.68
inhibition in vivo at 30 mg/kg/day (HeLa [26]): 57.6%

SMILES: COc1ccc(/C=C/C(=O)c2cc(OC)c(OC)c(OC)c2)cc1OC(=O)CCC(=O)n1cc(C2CC(=O)NC2=O)c2cc(F)ccc21 (stereo unspecified)
pIC50 (A549): 5.89
pIC50 (PC-3): 5.86
pIC50 (HUVEC): 5.32
pIC50 (HeLa [1]): 6.43

Continued, in another order:

pIC50 (A549): 6.26
pIC50 (PC-3): 6.19
pIC50 (HeLa [1]): 6.46
SMILES: COc1ccc(/C=C/C(=O)c2cc(OC)c(OC)c(OC)c2)cc1O
pIC50 (HUVEC): 5.91

pIC50 (A549): 6.28
pIC50 (PC-3): 6.24
pIC50 (HeLa [1]): 6.48
SMILES: COc1ccc(/C=C\c2cc(OC)c(OC)c(OC)c2)cc1OCCCOC(=O)[C@H](N)Cc1cn(C)c2ccccc12
inhibition (HeLa [2]): Active
pIC50 (HUVEC): 5.51
